Measurements published in ChEMBL document CHEMBL1127414 (J Med Chem, 1994).
≈ marks a conversion by molar mass, not a printed value.

Experiments:
Mus musculus [1] = test: Ability to inhibit the incorporation of [5-3H]-mevalonolactone into cholesterol by in vivo mouse assay by peroral administration at a dose of 24 mg/kg; assay type: functional; conditions: route oral
Method in brief: (§1)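 Female Swiss Webster mice (~25 g), six per group, dosed po by gavage with inhibitor suspended in 5% emulphor. 30 min later, 0.5 μCi/mouse [5-3H]mevalonolactone in saline given sc. Livers removed 30 min after that and saponified in KOH/EtOH overnight at 55 °C, then petroleum-ether extracted. Nonsaponifiable dpm counted. Compounds first tested at a single dose (typically 12 or 24 mg/kg).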

[2] = biological target: T1, Squalene synthase (Mus musculus) (UniProt P53798); test: Tested for the effective dose required for the incorporation of [5-3H]-mevalonolactone into cholesterol by in vivo mouse assay by peroral administration; assay type: functional, organism-based; method in brief: as §1
T1 sequence (whole entry): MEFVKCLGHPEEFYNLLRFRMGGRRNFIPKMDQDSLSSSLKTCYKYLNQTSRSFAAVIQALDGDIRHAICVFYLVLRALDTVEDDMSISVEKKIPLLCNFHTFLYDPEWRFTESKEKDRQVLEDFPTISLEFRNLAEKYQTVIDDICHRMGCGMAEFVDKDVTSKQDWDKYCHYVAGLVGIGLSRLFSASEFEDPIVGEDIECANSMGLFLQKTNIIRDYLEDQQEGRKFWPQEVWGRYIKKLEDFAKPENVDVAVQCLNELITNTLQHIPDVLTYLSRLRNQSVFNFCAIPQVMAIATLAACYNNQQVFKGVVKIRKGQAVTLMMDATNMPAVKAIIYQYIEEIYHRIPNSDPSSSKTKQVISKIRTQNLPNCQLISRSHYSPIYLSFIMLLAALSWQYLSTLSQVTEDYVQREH

Squalene synthase = biological target: T2, Squalene synthase (Rattus norvegicus, UniProt Q02769); test: Tested for inhibition against squalene synthase enzyme in rat liver
T2 sequence (Q02769 whole entry): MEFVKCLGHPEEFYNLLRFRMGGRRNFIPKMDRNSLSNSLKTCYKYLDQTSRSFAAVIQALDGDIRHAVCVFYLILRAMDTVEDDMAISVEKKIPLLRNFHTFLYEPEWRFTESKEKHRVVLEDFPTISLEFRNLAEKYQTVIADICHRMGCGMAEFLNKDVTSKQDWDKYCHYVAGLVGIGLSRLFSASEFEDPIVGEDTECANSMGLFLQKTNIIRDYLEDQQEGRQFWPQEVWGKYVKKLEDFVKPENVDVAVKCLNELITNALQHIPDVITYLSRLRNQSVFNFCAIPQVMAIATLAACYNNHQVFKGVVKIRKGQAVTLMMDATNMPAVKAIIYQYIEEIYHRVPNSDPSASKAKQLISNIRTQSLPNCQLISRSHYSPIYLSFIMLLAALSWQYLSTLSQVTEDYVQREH

[3] = biological target: T3, Squalene synthase (Rattus norvegicus) (UniProt Q02769); test: Concentration required to inhibit rat liver squalene synthase enzyme relative to control (L-694,599)
T3 sequence (whole entry): T2 sequence (Q02769 whole entry)
Method in brief: (§2)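 Enzyme from rat liver. […] Inhibitors added in DMSO (0.3% final) as 3-fold serial dilutions, usually up to 30 ng/mL (about 40 nM). IC50 read from % inhibition vs log concentration.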

Mus musculus [4] = test: Tested for its ability to inhibit the incorporation of [5-3H]-mevalonolactone into cholesterol by in vivo mouse assay by peroral administration at a dose of 12 mg/kg; assay type: functional; conditions: route oral; method in brief: as §1
[5] = biological target: T3, Squalene synthase (Rattus norvegicus); test: concentration required to inhibit rat liver squalene synthase enzyme relative to control (L-694,599); method in brief: as §2
HepG2 [6] = test: Concentration required to inhibit cholesterol synthesis in Hep G2 cells; assay type: functional, cell-based; conditions: Homo sapiens
Method in brief: (§3)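 Hep G2 cells held 2 days in lipoprotein-depleted FBS to stimulate sterol synthesis, then given inhibitor in serum-free medium for 2 h. 15 μCi [5-3H]mevalonate (0.2 mCi/mmol) added for 1 h. Cells washed and saponified, and radioactivity counted by scintillation.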

HepG2 [7] = test: Concentration required to inhibit cholesterol synthesis in Hep G2 cells relative to control (IC50 of L-694,599); assay type: functional, Homo sapiens; method in brief: as §3
Mus musculus [8] = test: Tested for its ability to inhibit the incorporation of [5-3H]-mevalonolactone into cholesterol by in vivo mouse assay by peroral administration at a dose of 40 mg/kg; assay type: functional; conditions: route oral; method in brief: as §1
Aspergillus fumigatus = test: Concentration required to inhibit growth of MF 4839 strain of Aspergillus fumigatus; assay type: functional
Method in brief: (§4)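 Broth microdilution against a panel of clinically relevant fungal strains. Read-out was the minimum fungicidal concentration in μg/mL.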

Candida parapsilosis = test: Concentration required to inhibit growth of MY 1010 strain of Candida parapsilosis; assay type: functional; conditions: Lodderomyces parapsilosis; method in brief: as §4
Candida albicans [9] = test: Concentration required to inhibit growth of MY 1055 strain of Candida albicans; assay type: functional; method in brief: as §4
Candida albicans [10] = test: Concentration required to inhibit growth of MY 1750 strain of Candida albicans; assay type: functional; method in brief: as §4
Candida tropicalis = test: Concentration required to inhibit growth of MY 1012 strain of Candida tropicalis; assay type: functional; method in brief: as §4
Cryptococcus neoformans [11] = test: Concentration required to inhibit growth of MY 1051 strain of Cryptococcus neoformans; assay type: functional; method in brief: as §4
Cryptococcus neoformans [12] = test: Concentration required to inhibit growth of MY 2061 strain of Cryptococcus neoformans; assay type: functional; method in brief: as §4
Trichophyton benhamiae = test: Concentration required to inhibit growth of MF 4864 strain of Trichophyton mentagrophytes; assay type: functional, Arthroderma benhamiae; method in brief: as §4

Compound	inhibition in vivo at 24 mg/kg (Mus musculus [1])	IC50 (Squalene synthase)	Relative activity [3]	Relative activity [5]	IC50 (HepG2 [6])	Relative activity (HepG2 [7])	further results
C=C(CCC12OC(C(=O)O)C(O)(C(=O)O)C(C(=O)O)(O1)[C@H](OC(=O)NCC13CC4CC(CC(C4)C1)C3)[C@H]2O)[C@@H](OC(C)=O)[C@H](C)Cc1ccccc1 (stereo partly specified)	-5%	0.8 nM	0.46	–	–	–	ED50 [2]: > 24 mg/kg
C=C(CCC12OC(C(=O)O)C(O)(C(=O)O)C(C(=O)O)(O1)[C@H](OC(=O)CC(C)(C)C)[C@H]2O)[C@@H](OC(C)=O)[C@H](C)Cc1ccccc1 (stereo partly specified)	–	2 nM	–	0.15	–	–	inhibition in vivo at 12 mg/kg (Mus musculus [4]): 25%; ED50 [2]: > 12 mg/kg
C=C(CCC12OC(C(=O)O)C(O)(C(=O)O)C(C(=O)O)(O1)[C@H](OC(=O)CCCCCCCCCCCCC)[C@H]2O)[C@@H](OC(C)=O)[C@H](C)Cc1ccccc1 (stereo partly specified)	–	0.2 nM	1.1	–	900 nM	6.11	–
CCCC(=O)O[C@@H]1[C@@H](O)C2(CCCC[C@H](C)Cc3ccccc3)OC(C(=O)O)C(O)(C(=O)O)C1(C(=O)O)O2 (stereo partly specified)	–	110 nM	0.0026	–	–	–	inhibition in vivo at 12 mg/kg (Mus musculus [4]): -3%
CC(=O)OC(CCCC12OC(C(=O)O)C(O)(C(=O)O)C(C(=O)O)(O1)[C@H](OC(=O)CC/C=C/C(C)CCCc1ccccc1)[C@H]2O)C(C)Cc1ccccc1 (stereo partly specified)	–	0.37 nM	1.38	–	–	–	inhibition in vivo at 40 mg/kg (Mus musculus [8]): 20%
C=C(CCC12OC(C(=O)O)C(O)(C(=O)O)C(C(=O)O)(O1)[C@H](OC(=O)NCCCCCCCCCCCOc1ccccc1)[C@H]2O)[C@@H](OC(C)=O)[C@H](C)Cc1ccccc1 (stereo partly specified)	56%	0.07 nM	–	1.71	1300 nM	0.64	–
C=C(CCC12OC(C(=O)O)C(OCCCCCCCCOc3ccccc3)(C(=O)O)C(C(=O)O)(O1)[C@H](O)[C@H]2O)[C@@H](OC(C)=O)[C@H](C)Cc1ccccc1 (stereo partly specified)	–	0.81 nM	–	0.16	–	–	–
C=C(CCC12OC(C(=O)O)C(O)(C(=O)O)C(C(=O)O)(O1)[C@H](OCCCCCCCCCCCCCCCC)[C@H]2O)[C@@H](OC(C)=O)[C@H](C)Cc1ccccc1 (stereo partly specified)	–	0.79 nM	–	0.15	14000 nM	0.49	–
C=C(CCC12OC(C(=O)O)C(O)(C(=O)O)C(C(=O)O)(O1)[C@H](OC(=O)CCCCCCCCCCOc1ccccc1)[C@H]2O)[C@@H](OC(C)=O)[C@H](C)Cc1ccccc1 (stereo partly specified)	11%	0.13 nM	1.08	–	2000 nM	3.4	–
C=C(CCC12OC(C(=O)O)C(OCCCCCCCCCCCOc3ccccc3)(C(=O)O)C(C(=O)O)(O1)[C@H](O)[C@H]2O)[C@@H](OC(C)=O)[C@H](C)Cc1ccccc1 (stereo partly specified)	–	1.1 nM	–	0.11	–	–	–
C=C(CCC12OC(C(=O)O)C(O)(C(=O)O)C(C(=O)O)(O1)[C@H](OC(=O)NCCCCCCCCCC)[C@H]2O)[C@@H](OC(C)=O)[C@H](C)Cc1ccccc1 (stereo partly specified)	4%	–	–	–	3600 nM	–	MFC (Aspergillus fumigatus): 32 mg/L (≈ 44.3 µM); MFC (Candida parapsilosis): 8 mg/L (≈ 11.1 µM); MFC (Candida albicans [9]): 8 mg/L (≈ 11.1 µM); MFC (Candida albicans [10]): 4 mg/L (≈ 5.54 µM); MFC (Candida tropicalis): 16 mg/L (≈ 22.2 µM); MFC (Cryptococcus neoformans [11]): 4 mg/L (≈ 5.54 µM); MFC (Cryptococcus neoformans [12]): 0.5 mg/L (≈ 0.693 µM); MFC (Trichophyton benhamiae): 2 mg/L (≈ 2.77 µM)
C=C(CCC12OC(C(=O)O)C(OCCCCCCCCCCCC)(C(=O)O)C(C(=O)O)(O1)[C@H](OCCCCCCCCCCCC)[C@H]2O)[C@@H](OC(C)=O)[C@H](C)Cc1ccccc1 (stereo partly specified)	–	17 nM	–	0.02	–	–	–
C=C(CCC12OC(C(=O)O)C(O)(C(=O)O)C(C(=O)O)(O1)[C@H](OC(=O)SC(C)C)[C@H]2O)[C@@H](OC(C)=O)[C@H](C)Cc1ccccc1 (stereo partly specified)	–	3.4 nM	–	0.06	–	–	ED50 [2]: 14 mg/kg
